Source: ChEMBL document CHEMBL4813947, “New dual ATP-competitive inhibitors of bacterial DNA gyrase and topoisomerase IV active against ESKAPE pathogens” (Eur J Med Chem, 2021)
In brackets after ≈: the same amount, converted by molar mass.

Assays:
Acinetobacter baumannii [1] = assay: Antibacterial activity against Acinetobacter baumannii ATCC 17978 assessed as inhibition of bacterial growth by CLSI protocol based broth microdilution assay; type: functional
Escherichia coli [2] = assay: Antibacterial activity against Escherichia coli MG1655 in presence of efflux pump inhibitor PAbetaN assessed as inhibition of bacterial growth by CLSI protocol based broth microdilution assay; type: functional
Acinetobacter baumannii [3] = assay: Antibacterial activity against clinical isolate ciprofloxacin resistance Acinetobacter baumannii ATCC BAA-1605 assessed as inhibition of bacterial growth by CLSI protocol based broth microdilution assay; type: functional
Summary of the method: (§1)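 Minimum inhibitory concentration by standard serial broth microdilution following CLSI guidelines. Medium was MHBII broth (22 g/L powder: beef extract, casein acid hydrolysate, starch), with MHBII agar (14 g agar per L broth). Where noted, assayed without and with efflux pump substrate phenylalanine-arginine β-naphthylamide (PAβN).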

Staphylococcus aureus [4] = assay: Ratio of MIC for methicillin-resistant Staphylococcus aureus ATCC 43300 harboring GyrB R144I mutant to MIC for methicillin-resistant wild type Staphylococcus aureus ATCC 43300; type: functional
DNA gyrase [5] = biological target: DNA gyrase (Escherichia coli, UniProt P0AES4+P0AES6); assay: Inhibition of Escherichia coli DNA gyrase assessed as reduction in supercoiling of relaxed pNO1 DNA measured after 30 mins by fluorescence assay
[6] = Ratio of genotoxicity in CHO-K1 cells in presence of rat liver S9 fraction by invitro micronucleus test to MIC for Enterococcus faecalis ATCC 29212; type: toxicity, cell-based; conditions: CHO-K1 cells with rat liver S9 fraction
[7] = Drug metabolism in rat liver S9 fraction assessed as hydroxylated methyl-pyrrole moiety metabolite; type: ADME, subcellular
[8] = Ratio of genotoxicity in CHO-K1 cells by invitro micronucleus test to MIC for Enterococcus faecalis ATCC 29212; type: toxicity, cell-based; conditions: hamster
Escherichia coli [9] = assay: Ratio of MIC for Escherichia coli MG1655 harboring GyrB R136C mutant in presence of efflux pump inhibitor PAbetaN to MIC for wild type Escherichia coli MG1655 in presence of efflux pump inhibitor PAbetaN; type: functional
Staphylococcus aureus [10] = assay: Ratio of MIC for vancomycin-resistant Staphylococcus aureus ATCC 700699 harboring GyrB R144I mutant to MIC for vancomycin-resistant wild type Staphylococcus aureus ATCC 700699; type: functional
[11] = Ratio of genotoxicity in CHO-K1 cells in presence of rat liver S9 fraction by invitro micronucleus test to MIC for methicillin-resistant wild type Staphylococcus aureus ATCC 43300; type: toxicity, cell-based; conditions: CHO-K1 cells with rat liver S9 fraction
Staphylococcus aureus [12] = assay: Antibacterial activity against methicillin-resistant Staphylococcus aureus ATCC 43300 harboring GyrB T173A mutant assessed as inhibition of bacterial growth by CLSI protocol based broth microdilution assay; type: functional; summary of the method: as §1
Staphylococcus aureus [13] = assay: Antibacterial activity against vancomycin-resistant Staphylococcus aureus ATCC 700699 harboring GyrB […] mutant assessed as inhibition of bacterial growth by CLSI protocol based broth microdilution assay; type: functional; summary of the method: as §1
[14] = Inhibition of Staphylococcus aureus topoisomerase assessed as reduction in relaxation of supercoiled pNO1 DNA measured after 30 mins by fluorescence assay
Summary of the method: (§2)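 Enzyme run per an earlier-reported procedure; IC50 fitted from seven inhibitor concentrations, mean of three independent measurements.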

Staphylococcus aureus [15] = assay: Antibacterial activity against methicillin-resistant Staphylococcus aureus ATCC 43300 assessed as inhibition of bacterial growth by CLSI protocol based broth microdilution assay; type: functional; summary of the method: as §1
[16] = Drug metabolism in rat liver S9 fraction assessed as direct glucuronide conjugate; type: ADME, subcellular
[17] = tested on: human topoisomerase 2alpha; assay: Selectivity ratio of IC50 for inhibition of human topoisomerase 2alpha to IC50 for inhibition of Staphylococcus aureus DNA gyrase; type: toxicity; conditions: read-out: Ratio IC50
[18] = Genotoxicity in CHO-K1 cells upto 16 uM by invitro micronucleus test; type: cell-based, Cricetulus griseus; conditions: chinese hamster
Staphylococcus aureus [19] = assay: Antibacterial activity against Staphylococcus aureus ATCC 29213 assessed as inhibition of bacterial growth by CLSI protocol based broth microdilution assay; type: functional
[20] = Ratio of genotoxicity in CHO-K1 cells by invitro micronucleus test to MIC for methicillin-resistant wild type Staphylococcus aureus ATCC 43300; type: toxicity, cell-based; conditions: hamster
Staphylococcus aureus [21] = assay: Antibacterial activity against vancomycin-resistant wild type Staphylococcus aureus ATCC 700699 assessed as inhibition of bacterial growth by CLSI protocol based broth microdilution assay; type: functional; summary of the method: as §1
Escherichia coli [22] = assay: Antibacterial activity against wild type Escherichia coli MG1655 assessed as inhibition of bacterial growth by CLSI protocol based broth microdilution assay; type: functional; summary of the method: as §1
Escherichia coli [23] = assay: Antibacterial activity against Escherichia coli 20204 assessed as inhibition of bacterial growth by CLSI protocol based broth microdilution assay; type: functional
[24] = Drug metabolism in rat liver S9 fraction assessed as hydroxylated benzothiazole ring metabolite; type: ADME, subcellular
HepG2 = assay: Cytotoxicity against human HepG2 cells upto 100 uM by lactate dehydrogenase assay; type: cell-based
Summary of the method: (§3)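 HepG2 or MCF-7 cells grown in EMEM with 2 mM L-glutamine, penicillin/streptomycin, 10% FBS at 37 °C, 5% CO2; LDH release kit per manufacturer, test concentrations up to 100 µM.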

[25] = tested on: human topoisomerase 2alpha; assay: Selectivity ratio of IC50 for inhibition of human topoisomerase 2alpha to IC50 for inhibition of Staphylococcus aureus topoisomerase IV; type: toxicity; conditions: read-out: Ratio IC50
Klebsiella pneumoniae = assay: Antibacterial activity against Klebsiella pneumoniae ATCC 10031 assessed as inhibition of bacterial growth by CLSI protocol based broth microdilution assay; type: functional
DNA gyrase [26] = biological target: DNA gyrase (Staphylococcus aureus, UniProt P0A0K8+P20831); assay: Inhibition of Staphylococcus aureus DNA gyrase assessed reduction in supercoiling of relaxed pNO1 DNA measured after 30 mins by fluorescence assay
Staphylococcus aureus [27] = assay: Antibacterial activity against vancomycin-resistant Staphylococcus aureus ATCC 700699 harboring GyrB R144I mutant assessed as inhibition of bacterial growth by CLSI protocol based broth microdilution assay; type: functional; summary of the method: as §1
MCF7 = assay: Cytotoxicity against human MCF-7 cells upto 100 uM by lactate dehydrogenase assay; type: cell-based; summary of the method: as §3
Escherichia coli [28] = assay: Antibacterial activity against clinical isolate ciprofloxacin resistance Escherichia coli 31859 assessed as inhibition of bacterial growth by CLSI protocol based broth microdilution assay; type: functional; summary of the method: as §1
Staphylococcus aureus [29] = assay: Antibacterial activity against methicillin-resistant wild type Staphylococcus aureus ATCC 43300 assessed as inhibition of bacterial growth by CLSI protocol based broth microdilution assay; type: functional; summary of the method: as §1
Pseudomonas aeruginosa = assay: Antibacterial activity against Pseudomonas aeruginosa ATCC 27853 assessed as inhibition of bacterial growth by CLSI protocol based broth microdilution assay; type: functional
[30] = biological target: DNA topoisomerase 2-alpha (Homo sapiens, UniProt P11388); assay: Inhibition of human topoisomerase 2alpha assessed as reduction in relaxation of supercoiled DNA fluorescence-based microplate reader assay
Summary of the method: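 Human topoisomerase IIα, 1.5 U with 0.75 µg supercoiled pNO1 plasmid, 1 mM ATP, pH 7.5 Tris/MgCl2/NaCl/DTT buffer, 37 °C 30 min. Stopped with TF buffer pH 5.0, then triplex capture on immobilized biotinylated oligonucleotide 30 min at room temperature. Dye fluorescence read (ex 485/em 537 nm). IC50 from seven concentrations, mean of three runs; etoposide control.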

[31] = Inhibition of Escherichia coli topoisomerase assessed as reduction in relaxation of supercoiled pNO1 DNA measured after 30 mins by fluorescence assay; summary of the method: as §2

Question: What does the source list for `Cc1[nH]c(C(=O)Nc2nc3c(OCc4ccsc4)cc(C(=O)O)cc3s2)c(Cl)c1Cl`?
Answer: MIC (Acinetobacter baumannii [1]): 1 µg/mL (≈ 2.07 µM); MIC (Escherichia coli [2]): 0.125 µg/mL; MIC (Acinetobacter baumannii [3]): 0.5 µg/mL (≈ 1.04 µM); Ratio (Staphylococcus aureus [4]): 4; IC50 (DNA gyrase [5]): < 10 nM; selectivity ratio [6]: 1920; Drug metabolism [7]: Metabolite_Detected; selectivity ratio [8]: 495; Ratio (Escherichia coli [9]): 8; Ratio (Staphylococcus aureus [10]): 2; selectivity ratio [11]: 478; MIC (Staphylococcus aureus [12]): 0.125 µg/mL (≈ 0.259 µM); MIC (Staphylococcus aureus [13]): 0.0625 µg/mL (≈ 0.13 µM); IC50 [14]: 84 nM; MIC (Staphylococcus aureus [15]): 0.0625 µg/mL (≈ 0.13 µM); Drug metabolism [16]: Metabolite_Detected; selectivity ratio [17]: 450; Activity [18]: Non-Toxic; MIC (Staphylococcus aureus [19]): 0.25 µg/mL (≈ 0.518 µM); selectivity ratio [20]: 123; MIC (Staphylococcus aureus [21]): 0.0313 µg/mL (≈ 0.0649 µM); MIC (Escherichia coli [22]): > 64 µg/mL; MIC (Escherichia coli [23]): 1 µg/mL (≈ 2.07 µM); Drug metabolism [24]: Metabolite_Detected; Activity (HepG2): Non-Toxic; selectivity ratio [25]: 54; MIC (Klebsiella pneumoniae): 2 µg/mL (≈ 4.15 µM); IC50 (DNA gyrase [26]): < 10 nM; MIC (Staphylococcus aureus [27]): 0.0625 µg/mL (≈ 0.13 µM); Activity (MCF7): Non-Toxic; MIC (Escherichia coli [28]): 2 µg/mL (≈ 4.15 µM); MIC (Staphylococcus aureus [29]): 0.0625 µg/mL (≈ 0.13 µM); MIC (Pseudomonas aeruginosa): 2 µg/mL (≈ 4.15 µM); INH [30]: 45 µM; IC50 [31]: 340 nM
